Converted amounts (≈) assume the structure as drawn.
How the values were obtained:
Staphylococcus aureus = assay: Antimicrobial activity against Staphylococcus aureus ATCC 6538 after 24 hrs by twofold serial dilution method; format: functional; conditions: ATCC 6538, 24 h
Procedure, shortened: (§1)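 Broth microdilution in Müller–Hinton broth on compounds with agar-diffusion inhibition zones ≥14 mm (disks with 1 mg/mL in DMSO, 37 °C, 24 h, triplicate).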

[1] = Acute toxicity in Albino rat after 24 hrs; format: organism-based; conditions: in vivo, read-out: ALD50
Procedure, shortened: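 Male rats, 180–200 g, groups of five, fasted 24 h before dosing; compounds given orally in graded doses of 0.1–3.0 g/kg; mortality recorded at each dose level after 24 h to estimate approximate acute lethal dose (ALD50).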

Rattus norvegicus [2] = assay: Antiinflammatory activity against turpentine oil-induced granuloma pouch in anaesthetized Albino rat sub-acute inflammatory model at 20 mg/kg, po 1 hr before turpentine oil challenge for 7 days assessed after 8 days; format: functional
Procedure, shortened: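 Dorsal subcutaneous pouch made in ether-anaesthetised rats with 2 mL air, then 0.5 mL turpentine oil. Test compounds 20 mg/kg po, diclofenac Na 10 mg/kg po, started 1 h before turpentine and continued 7 days. Exudate aspirated on day 8 under anaesthesia; volume measured; % inhibition = (Vcontrol − Vtreated)/Vcontrol × 100; N = 5.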

Rattus norvegicus [3] = assay: Antiinflammatory activity against formalin-induced paw edema in anaesthetized Albino rat sub-acute inflammatory model at 20 mg/kg, po for 7 days measured on day 8; format: functional
Procedure, shortened: (§2)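 Sub-acute paw edema: test compounds 20 mg/kg po daily for 7 days, diclofenac Na 10 mg/kg po; 0.1 mL 2% formalin injected subplantar into left hind paw under light ether anaesthesia on days 1 and 3, 1 h after dosing. Paw volume measured on day 1 and day 8; % anti-inflammatory activity; N = 5 rats.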

Rattus norvegicus [4] = assay: Toxicity in Albino rat assessed as induction of gastric ulceration at 300 mg/kg, po twice a day after 2 hrs; format: organism-based, Stomach; set-up: dose 300 mg/kg, route oral; conditions: in vivo
Procedure, shortened: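 Male albino rats (180–200 g), five per group, fasted 12 h with water ad libitum. Oral dosing at 300 mg/kg; the results text gives two doses at a 2 h interval, while the methods give two equal doses at 0 and 12 h over three days. Controls received 1% gum acacia orally. Rats were killed with ether 6 h after the last dose, and stomachs were inspected grossly for ulceration and hyperemia.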

Rattus norvegicus [5] = assay: Antiinflammatory activity against formalin-induced paw edema in anaesthetized Albino rat sub-acute inflammatory model at 20 mg/kg, po measured on day 1; format: functional; procedure, shortened: as §2
Rattus norvegicus [6] = assay: Antiinflammatory activity against formalin-induced paw edema in anaesthetized Albino rat acute inflammatory model at 20 mg/kg, po dosed 1 hr before formalin challenge assessed after 1 hr; format: functional
Procedure, shortened: (§3)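 Rats in groups of five plus control; test compounds 20 mg/kg po, diclofenac Na 10 mg/kg po, given 1 h before 0.1 mL 2% formalin injected subplantar into left hind paw under light ether anaesthesia. Paw volume by water plethysmometer at 0 and 1, 2, 3, 4 h after formalin; % anti-inflammatory activity versus control; mean ± SE, N = 5.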

Rattus norvegicus [7] = assay: Antiinflammatory activity against formalin-induced paw edema in anaesthetized Albino rat acute inflammatory model at 20 mg/kg, po dosed 1 hr before formalin challenge assessed after 3 hrs; format: functional; procedure, shortened: as §3
Rattus norvegicus [8] = assay: Analgesic activity in Albino rat assessed as tail withdrawal response at 20 mg/kg, po after 1 hr; format: functional
Procedure, shortened: (§4)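 Male albino rats, 120–150 g, groups of five plus untreated control; test compounds 20 mg/kg po, diclofenac Na 10 mg/kg po. Tail immersed in 55 °C water; withdrawal reaction time read 1, 2 and 3 h after dosing; percentage increase in reaction time over basal computed; mean ± SE of five animals.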

Rattus norvegicus [9] = assay: Antiinflammatory activity against formalin-induced paw edema in anaesthetized Albino rat acute inflammatory model at 20 mg/kg, po dosed 1 hr before formalin challenge assessed after 2 hrs; format: functional; procedure, shortened: as §3
Rattus norvegicus [10] = assay: Analgesic activity in Albino rat assessed as tail withdrawal response at 20 mg/kg, po after 2 hrs; format: functional; procedure, shortened: as §4
Rattus norvegicus [11] = assay: Antiinflammatory activity against formalin-induced paw edema in anaesthetized Albino rat acute inflammatory model at 20 mg/kg, po dosed 1 hr before formalin challenge assessed after 4 hrs; format: functional; procedure, shortened: as §3
Rattus norvegicus [12] = assay: Analgesic activity in Albino rat assessed as tail withdrawal response at 20 mg/kg, po after 3 hrs; format: functional; procedure, shortened: as §4
Bacillus subtilis = assay: Antimicrobial activity against Bacillus subtilis NRRL B-14819 after 24 hrs by twofold serial dilution method; format: functional; procedure, shortened: as §1
Micrococcus luteus = assay: Antimicrobial activity against Micrococcus luteus ATCC 21881 after 24 hrs by twofold serial dilution method; format: functional; conditions: ATCC 21881, 24 h; procedure, shortened: as §1
Escherichia coli = assay: Antimicrobial activity against Escherichia coli ATCC 25922 after 24 hrs by twofold serial dilution method; format: functional; conditions: ATCC 25922, 24 h; procedure, shortened: as §1
Klebsiella pneumoniae = assay: Antimicrobial activity against Klebsiella pneumoniae clinical isolate after 24 hrs by twofold serial dilution method; format: functional; procedure, shortened: as §1
Pseudomonas aeruginosa = assay: Antimicrobial activity against Pseudomonas aeruginosa ATCC 27853 after 24 hrs by twofold serial dilution method; format: functional; conditions: ATCC 27853, 24 h; procedure, shortened: as §1

| Compound | MIC (Staphylococcus aureus) | LD50 at 24 h [1] | Activity (Rattus norvegicus [2]) | Activity (Rattus norvegicus [3]) | Activity (Rattus norvegicus [4]) | Activity (Rattus norvegicus [5]) | Activity (Rattus norvegicus [6]) | Activity (Rattus norvegicus [7]) | Activity (Rattus norvegicus [8]) | Activity (Rattus norvegicus [9]) | Activity (Rattus norvegicus [10]) | Activity (Rattus norvegicus [11]) | Activity (Rattus norvegicus [12]) | MIC (Bacillus subtilis) | MIC (Micrococcus luteus) | MIC (Escherichia coli) | MIC (Klebsiella pneumoniae) | MIC (Pseudomonas aeruginosa) |
| --- | --- | --- | --- | --- | --- | --- | --- | --- | --- | --- | --- | --- | --- | --- | --- | --- | --- | --- |
| Cc1c(NC(=O)CSc2nnc(NC(=S)Nc3ccc(Cl)cc3)s2)c(=O)n(-c2ccccc2)n1C | 100 µg/mL (≈ 183 µM) | – | – | – | – | – | – | – | – | – | – | – | – | – | – | – | – | – |
| Cc1c(NC(=O)C2=C(N)N(c3ccccc3)C(=C(C#N)C#N)S2)c(=O)n(-c2ccccc2)n1C | – | > 3000 mg/kg | 62% | 32% | Non-toxic | 40% | 26% | 38% | 27% | 40% | 46% | 40% | 72% | 100 µg/mL (≈ 213 µM) | – | – | – | – |
| Cc1c(NC(=O)c2sc(=S)n(-c3ccc(Cl)cc3)c2N)c(=O)n(-c2ccccc2)n1C | – | – | – | – | – | – | – | – | – | – | – | – | – | 100 µg/mL (≈ 212 µM) | 100 µg/mL (≈ 212 µM) | – | – | – |
| Cc1c(NC(=O)CSc2nnc(NC(=S)Nc3ccccc3)s2)c(=O)n(-c2ccccc2)n1C | 100 µg/mL (≈ 195 µM) | > 3000 mg/kg | 19% | 20% | Non-toxic | 23% | 26% | 21% | 27% | 31% | 43% | 26% | 46% | – | – | – | – | – |
| Cc1nc2c(sc(=S)n2-c2ccc(Cl)cc2)c(=O)n1-c1c(C)n(C)n(-c2ccccc2)c1=O | – | – | – | – | – | – | – | – | – | – | – | – | – | 100 µg/mL (≈ 202 µM) | 100 µg/mL (≈ 202 µM) | – | – | – |
| Cc1c(NC(=O)/C(C#N)=C2\SC=C(c3ccc(Cl)cc3)N2c2ccccc2)c(=O)n(-c2ccccc2)n1C | 100 µg/mL (≈ 185 µM) | > 3000 mg/kg | 58% | 44% | Non-toxic | 37% | 39% | 33% | 22% | 29% | 43% | 43% | 43% | – | – | – | – | – |
| Cc1c(NC(=O)/C(C#N)=C2\SC=C(c3ccc(Cl)cc3)N2c2ccc(Cl)cc2)c(=O)n(-c2ccccc2)n1C | – | > 3000 mg/kg | 60% | 39% | Non-toxic | 29% | 35% | 41% | 34% | 40% | 64% | 29% | 58% | 100 µg/mL (≈ 174 µM) | – | – | – | – |
| Cc1c(NC(=O)CSc2nnc(N)s2)c(=O)n(-c2ccccc2)n1C | – | > 3000 mg/kg | 62% | 39% | Non-toxic | 29% | 26% | 49% | 42% | 43% | 71% | 38% | 76% | – | – | – | – | – |
| CC(=O)Nc1nnc(SCC(=O)Nc2c(C)n(C)n(-c3ccccc3)c2=O)s1 | 100 µg/mL (≈ 239 µM) | > 3000 mg/kg | 60% | 39% | Non-toxic | 29% | 43% | 46% | 30% | 37% | 60% | 43% | 55% | – | – | – | – | – |
| Cc1c(NC(=O)c2sc(=S)n(-c3ccccc3)c2N)c(=O)n(-c2ccccc2)n1C | – | > 3000 mg/kg | 50% | 34% | Non-toxic | 20% | 35% | 41% | 19% | 37% | 50% | 43% | 67% | 100 µg/mL (≈ 229 µM) | – | – | – | – |
| Cc1c(NC(=O)/C(C#N)=C2\SC=C(c3ccc(Br)cc3)N2c2ccccc2)c(=O)n(-c2ccccc2)n1C | – | – | – | – | – | – | – | – | – | – | – | – | – | 100 µg/mL (≈ 171 µM) | – | – | – | – |
| Cc1c(NC(=O)c2sc(=S)n(-c3ccc(Cl)cc3)c2NC(=S)Nc2ccccc2)c(=O)n(-c2ccccc2)n1C | 100 µg/mL (≈ 165 µM) | – | – | – | – | – | – | – | – | – | – | – | – | – | – | – | – | – |
| Cc1c(NC(=O)c2sc(=S)n(-c3ccc(Cl)cc3)c2NC(=S)Nc2ccc(Cl)cc2)c(=O)n(-c2ccccc2)n1C | – | – | – | – | – | – | – | – | – | – | – | – | – | 100 µg/mL (≈ 156 µM) | – | – | – | – |
| Cc1c(NC(=O)/C(C#N)=C2\SCC(=O)N2c2ccc(Cl)cc2)c(=O)n(-c2ccccc2)n1C | 50 µg/mL (≈ 104 µM) | – | – | – | – | – | – | – | – | – | – | – | – | 25 µg/mL (≈ 52.1 µM) | 12.5 µg/mL (≈ 26 µM) | 25 µg/mL (≈ 52.1 µM) | 100 µg/mL (≈ 208 µM) | 50 µg/mL (≈ 104 µM) |
| CCOC(=O)Nc1nnc(SCC(=O)Nc2c(C)n(C)n(-c3ccccc3)c2=O)s1 | – | > 3000 mg/kg | 33% | 27% | Non-toxic | 29% | 35% | 23% | 17% | 17% | 15% | 19% | 28% | 100 µg/mL (≈ 223 µM) | – | – | – | – |
| Cc1c(NC(=O)c2sc(=S)n(-c3ccc(Cl)cc3)c2NC(=O)Nc2ccccc2)c(=O)n(-c2ccccc2)n1C | – | > 3000 mg/kg | 72% | 42% | Non-toxic | 31% | 26% | 49% | 18% | 37% | 49% | 40% | 44% | 100 µg/mL (≈ 169 µM) | – | – | – | – |
| Cc1c(NC(=O)c2sc(=S)n(-c3ccccc3)c2NC(=S)Nc2ccc(Cl)cc2)c(=O)n(-c2ccccc2)n1C | 25 µg/mL (≈ 41.2 µM) | – | – | – | – | – | – | – | – | – | – | – | – | 12.5 µg/mL (≈ 20.6 µM) | – | 25 µg/mL (≈ 41.2 µM) | 50 µg/mL (≈ 82.3 µM) | 50 µg/mL (≈ 82.3 µM) |
